Measurements as given in ChEMBL document CHEMBL4251575, “Design, synthesis, and biological evaluation of 1,3-diarylisoquinolines as novel topoisomerase I catalytic inhibitors” (Eur J Med Chem, 2018).
The source made the active and inactive calls. The calls are words filed in the database; no cut-off is given here.

Tests used:
[1] = biological target: T1, DNA topoisomerase 1 (Homo sapiens) (UniProt P11387); test: Poison activity at human topoisomerase 1 assessed as induction of relaxation of pHOT1 DNA substrate at 100 to 1000 uM incubated for 30 mins by ethidium bromide dye-based agarose gel electrophoresis analysis
T1 sequence (whole entry): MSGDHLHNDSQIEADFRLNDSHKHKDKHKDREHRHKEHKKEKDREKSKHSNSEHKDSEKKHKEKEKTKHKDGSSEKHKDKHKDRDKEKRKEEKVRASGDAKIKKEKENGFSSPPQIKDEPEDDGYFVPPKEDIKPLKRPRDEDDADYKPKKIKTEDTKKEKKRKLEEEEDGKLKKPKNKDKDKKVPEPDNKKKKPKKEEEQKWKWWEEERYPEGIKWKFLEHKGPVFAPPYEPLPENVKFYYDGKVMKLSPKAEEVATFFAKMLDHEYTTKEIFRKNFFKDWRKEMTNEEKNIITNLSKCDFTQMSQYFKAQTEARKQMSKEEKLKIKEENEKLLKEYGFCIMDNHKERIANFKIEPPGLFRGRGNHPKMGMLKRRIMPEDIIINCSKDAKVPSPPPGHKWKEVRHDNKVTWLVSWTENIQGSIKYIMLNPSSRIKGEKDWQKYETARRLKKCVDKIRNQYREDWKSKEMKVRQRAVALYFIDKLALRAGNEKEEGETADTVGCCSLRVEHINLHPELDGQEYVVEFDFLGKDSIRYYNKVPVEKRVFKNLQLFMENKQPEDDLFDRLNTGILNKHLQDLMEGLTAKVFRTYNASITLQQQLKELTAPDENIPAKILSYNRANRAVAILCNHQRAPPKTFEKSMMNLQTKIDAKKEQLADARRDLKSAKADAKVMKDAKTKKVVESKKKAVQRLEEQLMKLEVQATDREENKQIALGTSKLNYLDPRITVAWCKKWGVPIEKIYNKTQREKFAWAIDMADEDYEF
Summary of the method: (§1)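 pHOT1 (100 ng) relaxed first with topo I (3 units) in 10 mM Tris-HCl pH 7.5, 1 mM EDTA, 30 min at 37 °C. Compound then added for a further 30 min at 37 °C; amsacrine positive control at 100–1000 μM. Stopped with 1% SDS and run on 1% agarose at 15 V/cm for 12–15 h. EtBr-stained and imaged.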

[2] = biological target: T1, DNA topoisomerase 1 (Homo sapiens); test: Inhibition of human recombinant DNA topoisomerase 1-mediated DNA relaxation at 100 uM incubated for 30 mins using pBR322 DNA substrate by ethidium bromide dye-based agarose gel electrophoresis
Summary of the method: (§2)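 pBR322 (100 ng) with recombinant human topo I (0.4 units) in 10 mM Tris-HCl pH 7.9, 150 mM NaCl, 0.1% BSA, 1 mM spermidine, 5% glycerol, 30 min at 37 °C. Stopped with sarcosyl/glycerol/dye and run on 1% agarose/TAE at 15 V for 7 h. EtBr-stained; supercoiled DNA quantified as % inhibition. Relative values are the ratio to the camptothecin control.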

[3] = biological target: T1, DNA topoisomerase 1 (Homo sapiens); test: Inhibition of human recombinant DNA topoisomerase 1-mediated DNA relaxation at 20 uM incubated for 30 mins using pBR322 DNA substrate by ethidium bromide dye-based agarose gel electrophoresis relative to control camptothecin; summary of the method: as §2
[4] = biological target: T1, DNA topoisomerase 1 (Homo sapiens); test: Inhibition of human recombinant DNA topoisomerase 1-mediated DNA relaxation at 20 uM incubated for 30 mins using pBR322 DNA substrate by ethidium bromide dye-based agarose gel electrophoresis; summary of the method: as §2
MCF-10A = test: Cytotoxicity against human MCF10A cells after 72 hrs by cell counting kit-8 analysis; format: cell-based
Summary of the method: (§3)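 Cells seeded at 2×10^5 or 1×10^5 per well, grown overnight in medium with 10% FBS at 37 °C, 5% CO₂, then FBS-starved 4 h. Graded compound concentrations given for 72 h. CCK-8 then added for 4 h and absorbance read at 450 nm. IC50 from a four-parameter logistic fit; mean ± S.D. of three experiments, each in triplicate.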

Sus scrofa [5] = organism: Sus scrofa; test: Inhibition of porcine brain tubulin polymerization at 10 uM after 61 mins by spectroscopic analysis
Summary of the method: (§4)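 Porcine brain tubulin at 1.5 mg/mL final in cold PEM buffer (80 mM Na-PIPES pH 6.9, 1 mM MgCl₂, 30% glycerol, 1 mM EGTA) with 1 mM GTP. Compounds were dissolved in DMSO and diluted in PEM. They were pre-warmed 2 min at 37 °C before tubulin was added. DMSO vehicle and paclitaxel controls. A340 was read each minute for 61 min at 37 °C.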

T47D = test: Cytotoxicity against human T47D cells after 72 hrs by cell counting kit-8 analysis; format: functional, cell-based; summary of the method: as §3
Sus scrofa [6] = organism: Sus scrofa; test: Induction of porcine brain tubulin polymerization at 10 uM after 61 mins by spectroscopic analysis; summary of the method: as §4
HCT-15 = test: Cytotoxicity against human HCT15 cells after 72 hrs by cell counting kit-8 analysis; format: functional, cell-based; settings: HCT-15, 72 h; summary of the method: as §3
[7] = biological target: DNA topoisomerase 2-alpha (Homo sapiens) (UniProt P11388); test: Inhibition of human DNA topoisomerase 2 alpha-mediated DNA relaxation at 100 uM incubated for 30 mins using pBR322 DNA substrate by ethidium bromide dye-based agarose gel electrophoresis
DNA topoisomerase 2-alpha (Homo sapiens), sequence (P11388 whole entry): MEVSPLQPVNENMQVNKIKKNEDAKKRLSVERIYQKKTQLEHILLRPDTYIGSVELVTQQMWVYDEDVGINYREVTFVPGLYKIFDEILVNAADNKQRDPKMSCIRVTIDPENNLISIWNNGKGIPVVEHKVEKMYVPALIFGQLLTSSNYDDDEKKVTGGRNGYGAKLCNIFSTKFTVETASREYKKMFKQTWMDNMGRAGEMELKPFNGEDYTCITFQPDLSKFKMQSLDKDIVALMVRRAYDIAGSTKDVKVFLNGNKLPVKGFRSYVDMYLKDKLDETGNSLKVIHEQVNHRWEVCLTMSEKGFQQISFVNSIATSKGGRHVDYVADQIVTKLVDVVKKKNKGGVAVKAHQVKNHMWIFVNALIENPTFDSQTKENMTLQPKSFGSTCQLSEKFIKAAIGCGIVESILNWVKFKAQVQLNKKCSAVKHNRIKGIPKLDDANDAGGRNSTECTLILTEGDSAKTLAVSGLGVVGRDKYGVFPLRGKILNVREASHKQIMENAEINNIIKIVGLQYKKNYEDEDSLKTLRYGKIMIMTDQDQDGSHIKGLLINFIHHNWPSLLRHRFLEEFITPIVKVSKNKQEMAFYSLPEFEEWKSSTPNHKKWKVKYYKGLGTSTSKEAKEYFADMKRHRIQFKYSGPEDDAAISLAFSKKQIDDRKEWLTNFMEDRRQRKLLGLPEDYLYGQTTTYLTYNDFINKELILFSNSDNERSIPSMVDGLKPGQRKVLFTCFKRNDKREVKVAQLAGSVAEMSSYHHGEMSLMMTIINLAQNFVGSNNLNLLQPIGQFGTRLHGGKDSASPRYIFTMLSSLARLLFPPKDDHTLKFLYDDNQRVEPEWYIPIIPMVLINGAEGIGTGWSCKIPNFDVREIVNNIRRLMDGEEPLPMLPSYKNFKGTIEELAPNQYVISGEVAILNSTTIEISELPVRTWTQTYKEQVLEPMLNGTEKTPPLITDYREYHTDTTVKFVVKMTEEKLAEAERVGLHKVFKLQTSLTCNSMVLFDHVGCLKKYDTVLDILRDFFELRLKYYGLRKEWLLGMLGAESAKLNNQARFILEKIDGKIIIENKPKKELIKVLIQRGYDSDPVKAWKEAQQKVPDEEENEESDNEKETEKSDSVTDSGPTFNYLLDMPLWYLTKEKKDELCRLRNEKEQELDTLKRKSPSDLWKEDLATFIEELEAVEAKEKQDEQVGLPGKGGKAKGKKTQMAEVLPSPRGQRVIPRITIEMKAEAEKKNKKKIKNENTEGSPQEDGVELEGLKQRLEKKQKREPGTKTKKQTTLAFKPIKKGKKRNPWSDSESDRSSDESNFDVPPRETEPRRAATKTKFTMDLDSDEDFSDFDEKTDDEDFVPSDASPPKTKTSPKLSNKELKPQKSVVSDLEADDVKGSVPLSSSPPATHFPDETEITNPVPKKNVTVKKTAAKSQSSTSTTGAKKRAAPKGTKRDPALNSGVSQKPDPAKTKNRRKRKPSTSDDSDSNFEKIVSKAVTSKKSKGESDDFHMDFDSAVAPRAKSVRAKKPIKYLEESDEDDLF
Summary of the method: (§5)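 Stopped with EDTA and run on 1% agarose/TAE at 25 V for 4 h. EtBr-stained; supercoiled DNA quantified as % inhibition. Relative values are the ratio to the etoposide control.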

[8] = biological target: T1, DNA topoisomerase 1 (Homo sapiens); test: Inhibition of human recombinant DNA topoisomerase 1-mediated DNA relaxation at 100 uM incubated for 30 mins using pBR322 DNA substrate by ethidium bromide dye-based agarose gel electrophoresis relative to control camptothecin; summary of the method: as §2
[9] = biological target: DNA topoisomerase 2-alpha (Homo sapiens) (UniProt P11388); test: Inhibition of human DNA topoisomerase 2 alpha-mediated DNA relaxation at 100 uM incubated for 30 mins using pBR322 DNA substrate by ethidium bromide dye-based agarose gel electrophoresis relative to control etoposide; summary of the method: as §5
[10] = biological target: T1, DNA topoisomerase 1 (Homo sapiens); test: Poison activity at topoisomerase 1 in human T47D cells assessed as induction of induction of DNA damage by measuring tail DNA levels at 5 uM after 24 hrs by SYBR Green staining-based comet assay; format: cell-based
Summary of the method: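 T47D cells seeded 1 x 10⁵ per well, treated 24 h, trypsinised, resuspended in ice-cold PBS, embedded in low-melting agarose on slides. Lysed 30 min at 4 °C in the dark, alkaline unwinding (pH > 13) 30 min at r.t., alkaline electrophoresis 20 min at 15 V, SYBR Green staining, fluorescence microscopy; % tail DNA versus untreated control.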

DNA = test: Binding affinity to […] (unknown origin) at 100 uM preincubated for 30 mins in presence of Hoechst 33342 followed by compound addition measured after 30 mins by fluorescence assay; format: nucleic-acid assay
Summary of the method: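 ctDNA (30 µM final) pre-mixed with Hoechst 33342 (1 µg/mL final) in 10 mM Tris (pH 7.2), 30 min at r.t. with shaking. Compound then added (0–100 μM series; DMSO 1% in all wells, DMSO-only control) and incubated 30 min at r.t. Fluorescence read at 361 nm excitation, emission spectrum 400–600 nm.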

[11] = biological target: T1, DNA topoisomerase 1 (Homo sapiens); test: Poison activity at topoisomerase 1 in human T47D cells assessed as induction of induction of DNA damage by measuring tail DNA levels at 10 uM after 24 hrs by SYBR Green staining-based comet assay; format: cell-based
Summary of the method: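 T47D cells seeded at 1×10^5 per well and treated 24 h, then trypsinized and suspended in ice-cold PBS. Embedded in low-melting agarose, lysed 30 min at 4 °C and alkaline-unwound (pH > 13) 30 min at r.t. Alkaline electrophoresis 20 min at 15 V, then SYBR Green stain and fluorescence microscopy. Read-out is % tail DNA versus untreated and CPT controls.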

[12] = biological target: T1, DNA topoisomerase 1 (Homo sapiens); test: Inhibition of DNA topoisomerase-1 in human T47D cells assessed as decrease in free topoisomerase-1 levels incubated for 2 hrs by band depletion assay; format: cell-based
Summary of the method: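 T47D cells seeded at 2×10^5 in 60-mm plates. On day 2 they were treated 2 h at 37 °C, harvested by trypsin and held in PBS containing the same compound concentration. Lysis in 62.5 mM Tris-HCl pH 6.8, 1 mM EDTA, 2% SDS with sonication, then centrifuged. 50 µg protein run on 8% SDS-PAGE; Western blot for free topo I with ECL detection.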

[13] = biological target: T1, DNA topoisomerase 1 (Homo sapiens); test: Poison activity at topoisomerase 1 (unknown origin) assessed as […] in enzyme mediated DNA cleavage complex formation by measuring increase in nicked DNA level at 500 uM using supercoiled pBR322 plasmid DNA as substrate after 20 mins by ethidium bromine dye-based agarose gel electrophoresis analysis
Summary of the method: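 Supercoiled pBR322 (100 ng) pre-reacted 10 min with topo I (3 units), then compound added for 20 min at 37 °C. Stopped with 0.5% sarcosyl and digested with proteinase K at 45 °C for 30 min, then heated 2 min at 70 °C. Run on 1.5% agarose/TAE containing 0.5 μg/mL EtBr; nicked DNA versus DMSO control, CPT as poison control.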

[14] = biological target: T1, DNA topoisomerase 1 (Homo sapiens); test: Inhibition of free DNA topoisomerase-1 in human T47D cells at 50 uM assessed as suppression of camptothecin-induced decrease in free topoisomerase-1 levels pre-treated before camptothecin addition and measured after 2 hrs by band depletion assay; format: cell-based
[15] = biological target: T1, DNA topoisomerase 1 (Homo sapiens); test: Poison activity at human topoisomerase 1 assessed as induction of relaxation of pHOT1 DNA substrate at 1000 uM incubated for 30 mins by ethidium bromide dye-based agarose gel electrophoresis analysis; summary of the method: as §1
Sus scrofa [16] = organism: Sus scrofa; test: Inhibition of porcine brain tubulin polymerization at 15 uM after 61 mins by spectroscopic analysis; summary of the method: as §4

Row | Compound | Activity [1] | inhibition [2] [%] | Ratio [3] | inhibition [4] [%] | IC50 (MCF-10A) [µM] | inhibition (Sus scrofa [5]) | IC50 (T47D) [µM] | Tubulin polymerization induction (Sus scrofa [6]) | IC50 (HCT-15) [µM] | inhibition [7] [%] | Ratio [8] | Ratio [9] | Activity [10] [%] | Activity (DNA) | Activity [11] [%] | inhibition [12] | Activity [13] | inhibition [14] | Activity [15] | inhibition (Sus scrofa [16])
1 | COc1cc(NS(C)(=O)=O)ccc1Nc1c2ccccc2nc2ccccc12 | Active | – | – | – | – | – | – | – | – | – | – | – | – | – | – | – | – | – | – | –
2 | COc1cc(OC)cc(-c2cc3ccc(N(C)C)cc3c(-c3cccc(N)c3)n2)c1 | – | 73.1 | 2.5 | 71.5 | 42 | inactive | 3.59 | inactive | 2.53 | 2.5 | 1.12 | 0.04 | – | – | – | – | – | – | – | –
3 | COc1ccc(-c2cc3cc(C)ccc3c(-c3cccc(N)c3)n2)c(C)c1 | – | 79.7 | 2.53 | 72.4 | 5.74 | – | 0.74 | inactive | 2.77 | 4.1 | 1.22 | 0.06 | 5.82 | inactive | 9.43 | inactive | inactive | Active | inactive | Active
4 | CC[C@@]1(O)C(=O)OCc2c1cc1n(c2=O)Cc2cc3ccccc3nc2-1 | – | – | – | – | – | – | – | – | – | – | – | – | 25 | – | – | – | – | – | – | –
